# Source: PubChem (The Scripps Research Institute Molecular Screening Center)
# SIAE inh: human SIAE inhibitors, primary screen, biochemical, fluorescence polarization, FP-Rh probe, 1536-well HTS; inhibition, % at 9.66 µM; actives 0.69% (n = 370,000); Sialate O-acetylesterase (Homo sapiens), Q9HAT2; AID 1053197, 2014; SIAE FP-Rh probe binding;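 active = inhibition above a cutoff: mean of compounds within the control limits plus 3 SD of those, cut at about 17% in these data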
# TCR-CD3 inh: inhibitors of human TCR-CD3 interaction, primary screen, biochemical, fluorescence, TAMRA-labeled TCR probe; T-cell receptor (TCR); inhibition, % at 9.4 µM; actives 0.37% (n = 360,000); AID 651800, 2012;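 also: recombinant mutant TCR 2C K166C tagged with TAMRA read by polarization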
# HTRA1 inh: HTRA1 serine protease inhibitors, primary screen, biochemical, fluorescence polarization, HTS. recombinant HTRA1, FP-rhodamine activity-based probe. actives 0.5% (n = 340,000). Q92743. inhibition, % at 5.96 µM. AID 504803, 2011; in the data active = inhibition above about 36%
# LEDGF integ inh: blockers of LEDGF/p75-dependent integrase strand transfer – biochemical, TR-FRET, high throughput, primary screen; HIV-1 integrase (with human LEDGF/p75); TR-FRET IN-LEDGF/p75 DNA integration, Eu/Cy5; inhibition, % at 3.7 µM; actives 0.64% (n = 370,000); AID 743269, 2014;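 active = inhibition above the screen-wide mean plus 3 SD, cut at about 13% in these data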;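 also: signal is the Cy5 over europium emission ratio at 671 and 618 nm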
# mABHD4 FP: ABHD4 inhibitors, primary screen, biochemical, fluorescence polarization, mouse; (Lyso)-N-acylphosphatidylethanolamine lipase (Mus musculus), Q8VD66; purified mABHD4, FP-Rh probe fluorescence polarization; inhibition, % at 8.92 µM; actives 0.54% (n = 370,000);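 active = inhibition exceeding the mean over every tested compound plus 3 SD, cut at about 30% in these data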
# Target sequence (Q8VD66 whole entry, looked up): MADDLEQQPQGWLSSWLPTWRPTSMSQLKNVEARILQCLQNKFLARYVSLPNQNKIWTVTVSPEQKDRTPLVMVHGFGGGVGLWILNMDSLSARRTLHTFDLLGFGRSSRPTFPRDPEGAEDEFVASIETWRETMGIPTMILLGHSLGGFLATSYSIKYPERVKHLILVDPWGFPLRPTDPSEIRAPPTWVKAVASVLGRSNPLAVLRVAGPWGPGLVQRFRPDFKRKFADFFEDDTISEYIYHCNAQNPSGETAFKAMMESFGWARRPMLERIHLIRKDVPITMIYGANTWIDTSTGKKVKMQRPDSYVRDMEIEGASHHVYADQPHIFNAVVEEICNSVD
#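 System: mouse ABHD4 enzyme, wild type / Medium: HEPES pH 7.0, NaCl, Pluronic buffer / Reagent: FP-Rh activity-based fluorescent probe / Control set: S159A mutant high control, sample median low control / Detection: fluorescence polarization with parallel and perpendicular emission, 525/598 nm / Schedule: 45 min + 60 min at 25 °C / Compound dosing: 8.92 µM, single dose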
# TDP2 absorb: human TDP2 enzyme inhibitors, primary screen, biochemical, epi absorbance, recombinant enzyme; actives 0.34% (n = 370,000); T5PNP hydrolysis, p-nitrophenol absorbance 415 nm; inhibition, % at 12.8 µM; Tyrosyl-DNA phosphodiesterase 2 (Homo sapiens), O95551;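 active = inhibition above the mean of all tested compounds plus 3 SD, set per campaign, cut at about 25% in these data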
# Target sequence (O95551 whole entry, looked up): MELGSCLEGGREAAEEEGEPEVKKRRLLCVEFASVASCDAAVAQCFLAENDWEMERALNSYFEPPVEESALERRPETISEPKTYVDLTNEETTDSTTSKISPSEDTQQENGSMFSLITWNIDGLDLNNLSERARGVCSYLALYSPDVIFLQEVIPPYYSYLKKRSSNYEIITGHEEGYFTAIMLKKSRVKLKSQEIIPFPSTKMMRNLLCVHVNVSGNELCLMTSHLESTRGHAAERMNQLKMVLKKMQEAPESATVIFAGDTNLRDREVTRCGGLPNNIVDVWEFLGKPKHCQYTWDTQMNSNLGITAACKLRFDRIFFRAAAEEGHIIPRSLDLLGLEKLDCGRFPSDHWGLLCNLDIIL
#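 System: recombinant human TDP2 / Amount: 120 nM TDP2 per well / Also added: 5 mM T5PNP chromogenic substrate / Doses: 12.8 µM single point, 1% DMSO / Incubation: 2 h at 37 °C / Detection: p-Nitrophenol epi absorbance / Evaluation: % inhibition relative to enzyme-containing and enzyme-free wells / Repeats: singlicate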
# BSA TAMRA ctr: compounds interfering with TAMRA-BSA probe, counter-screen for TCR-CD3 interaction inhibitor project, biochemical, fluorescence, TAMRA-labeled BSA | inhibition, % at 9.4 µM | AID 652035, 2013 | shares compounds with TCR-CD3 inh | TAMRA-labeled BSA probe fluorescence counterscreen | actives 10% (n = 1,200); in the data active = inhibition above about 23%
# TCR-CD3 conf: TCR-CD3 interaction inhibitors, retest, confirmation, biochemical, fluorescence, TAMRA-labeled TCR probe | shares compounds with TCR-CD3 inh | TAMRA-labeled TCR probe fluorescence binding assay | inhibition, % at 9.4 µM | actives 48% (n = 1,200) | AID 652036, 2013
# mABHD4 conf: ABHD4 inhibitors, retest, confirmation, biochemical, fluorescence polarization, mouse | AID 720658, 2013 | purified mABHD4, FP-Rh probe fluorescence polarization | inhibition, % at 8.92 µM | shares compounds with mABHD4 FP | actives 55% (n = 1,800);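 active = mean inhibition across replicates above the hit cutoff set in the primary screen, cut at about 30% in these data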
# TDP2 confirm: human TDP2 enzyme inhibitors, retest, confirmation, biochemical, epi absorbance, recombinant enzyme; shares compounds with TDP2 absorb; absorbance read-out; inhibition, % at 12.8 µM; actives 22% (n = 1,100); in the data active = inhibition above about 25%
# IN multimer act: HIV-1 IN multimer formation enhancers, counter-screen for LEDGF/p75 integration inhibitor project, biochemical, TR-FRET. shares compounds with LEDGF integ inh. TR-FRET HIV-1 integrase multimerization. activation, % at 7.7 µM. actives 17% (n = 2,000). AID 1053131, 2014; in the data active = activation above about 8.9%
# TR-FRET interf: TR-FRET optical interference artefacts, confirmation, artefact control for LEDGF/p75-dependent integration inhibitor project, biochemical, HIV-1 IN multimerization; TR-FRET optical interference counterscreen; shares compounds with LEDGF integ inh; 2,000 tested, under 10 active; inhibition, % at 7.7 µM; AID 1053135, 2014;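 active = inhibition above the mean over all tested compounds plus 3 SD, which no compound reached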
# IN-LEDGF confirm: inhibitors of HIV-1 IN-LEDGF/p75 DNA integration, confirmation, biochemical, TR-FRET; inhibition, % at 3.7 µM; actives 36% (n = 2,000); AID 1053136, 2014; TR-FRET LEDGF/p75-dependent HIV-1 integration; shares compounds with LEDGF integ inh; in the data active = inhibition above about 14%
# Numbers stand for hits; – = inactive; · = no result shown. The list is not random: actives were taken first. Their share in the collection is about 2.2%. Rule as the data show it, unless noted: active = inhibition above about 19%; inactive = the rest.
SMILES,SIAE inh,TCR-CD3 inh,HTRA1 inh,LEDGF integ inh,mABHD4 FP,TDP2 absorb,BSA TAMRA ctr,TCR-CD3 conf,IN multimer act,TR-FRET interf,IN-LEDGF confirm,others
O=C(CC1CCCC1)N1CC[C@H]2[C@H](CCCN2Cc2cc(F)cc(F)c2)C1,–,·,·,–,–,–,·,·,·,·,·,
COC(=O)[C@]12C[C@H](CC(=O)NCCc3ccccc3OC)C(=O)N(Cc3ccc4c(c3)OCO4)C1=C[C@H](COCc1ccccc1)O[C@@H]2C,–,–,·,–,–,–,·,·,·,·,·,
Oc1ccc(/C=N/N=C/c2ccc(O)c(O)c2)cc1O,–,51,–,75,–,–,–,67,32,–,90,
c1coc(-c2nnc(-c3ccco3)nn2)c1,–,28,–,61,–,–,–,–,11,–,86,
COc1ccc(NC2=C(NC(C)=O)C(=O)c3ccccc3C2=O)cc1,–,–,–,–,–,–,·,·,·,·,·,
Oc1ccc(/C=N/NC(=S)Nc2cccnc2)c(O)c1O,53,83,–,84,41,35,–,56,30,–,84,mABHD4 conf=68;TDP2 confirm=–
CCCCN(C)C(=O)c1ccc2c(c1)S(=O)(=O)c1ccccc1C2=O,–,–,–,–,–,–,·,·,·,·,·,
CN(C(=O)c1cccc(NC(=O)Cc2ccc(NC(=O)C3CCCN(C(=O)CCc4ccccc4)C3)cc2)c1)C1CCCCC1 (configuration not stated),–,–,–,–,–,–,·,·,·,·,·,
O=C1/C(=C/c2ccco2)SC(=S)N1c1cccnc1,–,28,–,93,31,–,–,23,16,–,66,mABHD4 conf=–
O=C(N/N=C/c1c[nH]c2ccccc12)c1ccccc1Cl,–,–,–,–,–,–,·,·,·,·,·,
CC1=NN(c2cccc(C(=O)O)c2)C(=O)/C1=C\C=C\c1ccco1,–,19,–,78,40,–,–,–,46,–,72,mABHD4 conf=57
Cc1cccc(N=C2C(=O)Nc3c(Cl)cccc32)c1,–,–,–,–,–,–,·,·,·,·,·,
O=S(=O)(c1cc(O)ccc1O)c1cccc2c(S(=O)(=O)c3cc(O)ccc3O)cccc12,–,25,–,16,–,–,–,–,22,–,41,
O=C(CSc1nnc(-c2cccnc2)n1-c1ccc(Cl)cc1)Nc1ccc(S(=O)(=O)Nc2nccs2)cc1,–,·,·,–,–,–,·,·,·,·,·,
O=C1CC(c2ccc(O)c(O)c2)Oc2c1ccc(O)c2O (configuration not stated),–,28,–,93,–,–,–,33,57,–,91,
Cc1ccc(CNC(=S)NC2CCCCC2)cc1,–,–,–,–,–,–,·,·,·,·,·,
NN1C(=O)/C(=C\c2ccco2)SC1=S,–,20,·,55,42,–,–,–,–,–,–,mABHD4 conf=–
Cn1nc([N+](=O)[O-])c(C(C#N)c2ccccn2)c(Cl)c1=O (configuration not stated),–,–,–,–,–,–,·,·,·,·,·,
O=C(Cc1nnc(NC(=O)c2ccccc2)s1)N/N=C/c1ccco1,–,19,–,36,–,–,–,–,–,–,–,
Oc1ccccc1/C=N/c1c(-c2ccco2)nc2ccccn12,–,20,–,20,52,–,–,–,–,–,–,mABHD4 conf=–
COC(=O)C1CCN(C(=O)c2cc(-c3ccco3)nc3ccccc23)CC1,–,27,–,28,–,–,–,31,15,–,49,
O=[N+]([O-])c1cc(S(=O)(=O)NCc2ccco2)ccc1NN=Cc1ccccn1,–,–,·,–,–,–,·,·,·,·,·,
O=C(O)c1cc(Cl)ccc1-c1ccc(/C=C/c2cc(C(F)(F)F)[nH]c(=O)n2)o1,–,19,–,17,–,–,–,–,–,–,–,
CC1=NN(c2ccccc2)C(=O)C1C=Nc1ccc(N(C)C)cc1 (configuration not stated),–,23,·,60,39,32,–,–,–,–,–,mABHD4 conf=–;TDP2 confirm=–
Cc1cnc(C=NNC(N)=S)c2cccc(N)c12,–,29,–,17,–,–,–,–,20,–,61,
SMILES,SIAE inh,TCR-CD3 inh,HTRA1 inh,LEDGF integ inh,mABHD4 FP,TDP2 absorb,BSA TAMRA ctr,TCR-CD3 conf,IN multimer act,TR-FRET interf,IN-LEDGF confirm,others
CC1CC1C(=O)OCC(=O)NNC(=O)COc1ccc(Br)cc1 (configuration not stated),–,–,–,–,–,–,·,·,·,·,·,
O=c1c(OC2OC(CO)C(O)C(O)C2OC2OC(CO)C(O)C(O)C2O)c(-c2ccc(O)cc2)oc2cc(O)cc(O)c12 (configuration not stated),–,23,–,19,–,–,–,–,48,–,48,
COc1cccc(Nc2nc3ccccc3n3cnnc23)c1,–,–,–,–,–,–,·,·,·,·,·,
O=C(N/N=C/c1c(O)n(Cc2ccco2)c(=O)[nH]c1=O)c1ccccc1,–,23,–,53,–,–,–,20,13,–,–,
CCOC(=O)[C@@]12CCCC3=C1N(CCC3)C(=O)[C@H]2CC(=O)NCCCCc1ccccc1,–,·,·,–,–,–,·,·,·,·,·,
CN(C)c1cccc2c(S(=O)(=O)NCC3CCN(C(=O)C(=O)c4cc5ccccc5o4)CC3)cccc12,–,–,·,–,–,–,·,·,·,·,·,
